Structures are written as SMILES. Values after ≈ are worked out from the molar mass of the structure shown. Active and inactive are the calls of the source. No cut-off for these calls is given here.

Assay [1] deals with 5-hydroxytryptamine receptor 1A (Homo sapiens) (UniProt P08908). Kind of assay: Displacement of [3H]-8-OH-DPAT from human recombinant 5HT1A receptor expressed in stable CHO cells at 10 uM incubated for 90 mins by microbeta scintillation counting method. It is filed as cell-based. Summed up: (§1)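 Primary radioligand binding screen run by the NIMH Psychoactive Drug Screening Program, with one test level of 10 μM. The read-out was inhibition of radioligand binding at each receptor.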
Sequence of 5-hydroxytryptamine receptor 1A (Homo sapiens) (P08908 whole entry): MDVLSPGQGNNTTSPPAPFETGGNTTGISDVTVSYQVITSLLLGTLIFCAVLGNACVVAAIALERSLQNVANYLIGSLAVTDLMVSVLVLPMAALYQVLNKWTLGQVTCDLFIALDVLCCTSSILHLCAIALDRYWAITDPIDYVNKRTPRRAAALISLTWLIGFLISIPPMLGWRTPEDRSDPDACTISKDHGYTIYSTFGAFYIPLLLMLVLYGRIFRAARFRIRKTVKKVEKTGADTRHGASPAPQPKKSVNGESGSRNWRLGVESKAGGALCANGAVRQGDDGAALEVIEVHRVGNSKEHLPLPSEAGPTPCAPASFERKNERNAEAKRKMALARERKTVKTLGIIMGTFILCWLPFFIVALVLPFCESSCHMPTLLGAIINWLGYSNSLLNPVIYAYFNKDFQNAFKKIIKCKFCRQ

Assay [2] has as its target Delta-type opioid receptor (Homo sapiens) (UniProt P41143). Kind of assay: Displacement of [3H]-DADLE from human recombinant DOR receptor expressed in stable HEK cells incubated for 90 mins by microbeta scintillation counting method. Type of assay: cell-based. A general note: Loss of bound radioactivity is the signal in a displacement assay; it reports binding, not function.

Assay [3] deals with 5-hydroxytryptamine receptor 2C (Homo sapiens) (UniProt P28335). Kind of assay: Displacement of [3H]-Mesulergin from human recombinant 5HT2C receptor expressed in CHO cells at 10 uM incubated for 90 mins by microbeta scintillation counting method. It is filed as cell-based. Summed up:
as §1

The test system of another assay is NIH3T3. Kind of assay: Cytotoxicity against mouse NIH/3T3 cells measured after 72 hrs by MTT assay. It is filed as cell-based. As to conditions: NIH3T3, 72 h. In general terms: Tetrazolium dyes change colour on reduction, which living cells bring about.
The target of assay [4] is D(1B) dopamine receptor (Homo sapiens) (UniProt P21918). Description: Displacement of [3H]-SCH23390 from human recombinant dopamine D5 receptor expressed in HEKT cells incubated for 90 mins by microbeta scintillation counting method. It is filed as cell-based.
Sequence of D(1B) dopamine receptor (Homo sapiens) (P21918 whole entry): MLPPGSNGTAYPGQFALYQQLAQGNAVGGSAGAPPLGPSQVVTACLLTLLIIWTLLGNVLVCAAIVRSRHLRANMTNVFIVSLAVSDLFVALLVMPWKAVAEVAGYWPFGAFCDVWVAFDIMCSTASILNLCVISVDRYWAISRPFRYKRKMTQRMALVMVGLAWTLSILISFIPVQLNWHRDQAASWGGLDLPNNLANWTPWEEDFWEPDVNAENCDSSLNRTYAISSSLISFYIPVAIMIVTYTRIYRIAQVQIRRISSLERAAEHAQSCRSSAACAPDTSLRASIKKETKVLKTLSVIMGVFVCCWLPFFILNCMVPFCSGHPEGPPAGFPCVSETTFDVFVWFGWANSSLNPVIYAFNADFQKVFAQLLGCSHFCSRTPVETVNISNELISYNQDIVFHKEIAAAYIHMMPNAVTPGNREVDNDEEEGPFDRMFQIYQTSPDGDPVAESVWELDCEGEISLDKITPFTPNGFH
Assay [5] deals with D(4) dopamine receptor (Homo sapiens) (UniProt P21917). Kind of assay: Displacement of [3H]-methylspiperone from human recombinant dopamine D4 receptor expressed in stable HEK cells incubated for 90 mins by microbeta scintillation counting method. Type of assay: cell-based.
Sequence of D(4) dopamine receptor (Homo sapiens) (P21917 whole entry): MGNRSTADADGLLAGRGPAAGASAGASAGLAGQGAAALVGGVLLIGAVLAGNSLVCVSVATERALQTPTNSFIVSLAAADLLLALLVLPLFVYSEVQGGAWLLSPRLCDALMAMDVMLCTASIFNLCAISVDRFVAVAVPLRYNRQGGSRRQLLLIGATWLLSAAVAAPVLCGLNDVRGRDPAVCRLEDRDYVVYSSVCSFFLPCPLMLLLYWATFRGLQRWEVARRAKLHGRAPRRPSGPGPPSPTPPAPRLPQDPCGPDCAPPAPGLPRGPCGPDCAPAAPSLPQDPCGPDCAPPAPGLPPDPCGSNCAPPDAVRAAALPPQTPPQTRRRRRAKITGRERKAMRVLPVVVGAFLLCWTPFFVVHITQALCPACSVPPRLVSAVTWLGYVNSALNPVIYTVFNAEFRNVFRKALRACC
The target in assay [6] is 5-hydroxytryptamine receptor 1E (Homo sapiens) (UniProt P28566). Kind of assay: Displacement of [3H]-5-HT from human recombinant 5HT1E receptor expressed in stable HEK cells at 10 uM incubated for 90 mins by microbeta scintillation counting method. Type of assay: cell-based. An outline of the steps: as §1
Sequence of 5-hydroxytryptamine receptor 1E (Homo sapiens) (P28566 whole entry): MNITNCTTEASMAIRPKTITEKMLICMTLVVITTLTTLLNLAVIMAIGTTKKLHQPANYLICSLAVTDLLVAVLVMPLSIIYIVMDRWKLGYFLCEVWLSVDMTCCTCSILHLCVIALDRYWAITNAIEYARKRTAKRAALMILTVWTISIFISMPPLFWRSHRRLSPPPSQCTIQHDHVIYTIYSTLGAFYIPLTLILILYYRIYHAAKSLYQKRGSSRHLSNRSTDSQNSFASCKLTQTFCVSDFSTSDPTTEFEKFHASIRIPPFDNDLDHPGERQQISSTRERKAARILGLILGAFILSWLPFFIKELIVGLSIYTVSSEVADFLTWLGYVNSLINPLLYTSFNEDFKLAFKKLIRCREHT
For assay [7], the target named is Sigma intracellular receptor 2 (Homo sapiens) (UniProt Q5BJF2). Description: Displacement of [3H]-[…] from human recombinant sigma2 receptor expressed in HEKT cells incubated for 90 mins by microbeta scintillation counting method. Type of assay: cell-based.
Sequence of Sigma intracellular receptor 2 (Homo sapiens) (Q5BJF2 whole entry): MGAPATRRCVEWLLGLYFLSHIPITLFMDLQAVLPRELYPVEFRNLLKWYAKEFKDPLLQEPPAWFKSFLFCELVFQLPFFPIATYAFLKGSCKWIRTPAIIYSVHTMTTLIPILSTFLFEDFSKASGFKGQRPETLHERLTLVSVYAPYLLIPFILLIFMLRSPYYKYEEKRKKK
Assay [8] addresses Histamine H4 receptor (Homo sapiens) (UniProt Q9H3N8). Description: Displacement of [3H]-Histamine from human recombinant histamine H4 receptor expressed in HEKT cells incubated for 90 mins by microbeta scintillation counting method. It is filed as cell-based.
The target of assay [9] is Alpha-1B adrenergic receptor (Homo sapiens) (UniProt P35368). Kind of assay: Displacement of [3H]-8-OH-DPAT from human recombinant alpha1B adrenergic receptor expressed in HEKT cells at 10 uM incubated for 90 mins by microbeta scintillation counting method. It is filed as cell-based. An outline of the steps: as §1
Sequence of Alpha-1B adrenergic receptor (Homo sapiens) (P35368 whole entry): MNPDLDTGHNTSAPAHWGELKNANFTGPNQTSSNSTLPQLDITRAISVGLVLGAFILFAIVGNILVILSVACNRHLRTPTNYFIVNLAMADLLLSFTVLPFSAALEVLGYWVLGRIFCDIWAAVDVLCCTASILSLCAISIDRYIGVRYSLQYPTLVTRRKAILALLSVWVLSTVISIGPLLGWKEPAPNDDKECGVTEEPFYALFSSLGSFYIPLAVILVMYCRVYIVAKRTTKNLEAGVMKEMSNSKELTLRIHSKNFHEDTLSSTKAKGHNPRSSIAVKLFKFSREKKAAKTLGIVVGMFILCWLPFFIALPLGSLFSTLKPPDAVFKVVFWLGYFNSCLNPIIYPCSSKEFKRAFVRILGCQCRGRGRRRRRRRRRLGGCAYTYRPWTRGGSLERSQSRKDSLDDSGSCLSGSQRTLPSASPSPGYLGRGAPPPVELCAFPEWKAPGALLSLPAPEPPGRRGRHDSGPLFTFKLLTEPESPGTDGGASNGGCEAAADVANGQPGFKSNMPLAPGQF
The target of assay [10] is Sodium-dependent dopamine transporter (Homo sapiens) (UniProt Q01959). Kind of assay: Displacement of [3H]-Win35428 from human recombinant DAT receptor expressed in stable HEK cells incubated for 90 mins by microbeta scintillation counting method. Type of assay: cell-based.
Sequence of Sodium-dependent dopamine transporter (Homo sapiens) (Q01959 whole entry): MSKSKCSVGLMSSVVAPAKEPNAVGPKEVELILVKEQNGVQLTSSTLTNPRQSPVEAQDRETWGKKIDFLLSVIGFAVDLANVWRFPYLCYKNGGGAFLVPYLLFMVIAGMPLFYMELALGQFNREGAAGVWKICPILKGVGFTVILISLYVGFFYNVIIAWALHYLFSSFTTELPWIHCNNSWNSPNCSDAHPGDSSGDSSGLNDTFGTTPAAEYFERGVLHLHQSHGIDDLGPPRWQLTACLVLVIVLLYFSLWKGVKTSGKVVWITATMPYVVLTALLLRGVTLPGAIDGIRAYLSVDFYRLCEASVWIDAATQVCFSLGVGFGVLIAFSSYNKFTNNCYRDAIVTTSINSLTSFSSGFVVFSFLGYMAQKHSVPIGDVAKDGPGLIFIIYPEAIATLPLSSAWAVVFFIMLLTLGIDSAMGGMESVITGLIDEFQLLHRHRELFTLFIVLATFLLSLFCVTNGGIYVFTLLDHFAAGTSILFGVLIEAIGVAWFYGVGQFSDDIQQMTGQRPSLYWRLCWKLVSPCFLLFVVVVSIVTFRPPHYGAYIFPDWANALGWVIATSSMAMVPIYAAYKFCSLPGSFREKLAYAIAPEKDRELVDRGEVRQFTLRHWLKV
For assay [11], the target named is Sodium-dependent serotonin transporter (Homo sapiens) (UniProt P31645). Kind of assay: Displacement of [3H]-citalopram from recombinant human SERT expressed in HEK cell membranes at 10 uM incubated for 90 mins by scintillation counting method. Summed up: as §1
Sequence of Sodium-dependent serotonin transporter (Homo sapiens) (P31645 whole entry, looked up): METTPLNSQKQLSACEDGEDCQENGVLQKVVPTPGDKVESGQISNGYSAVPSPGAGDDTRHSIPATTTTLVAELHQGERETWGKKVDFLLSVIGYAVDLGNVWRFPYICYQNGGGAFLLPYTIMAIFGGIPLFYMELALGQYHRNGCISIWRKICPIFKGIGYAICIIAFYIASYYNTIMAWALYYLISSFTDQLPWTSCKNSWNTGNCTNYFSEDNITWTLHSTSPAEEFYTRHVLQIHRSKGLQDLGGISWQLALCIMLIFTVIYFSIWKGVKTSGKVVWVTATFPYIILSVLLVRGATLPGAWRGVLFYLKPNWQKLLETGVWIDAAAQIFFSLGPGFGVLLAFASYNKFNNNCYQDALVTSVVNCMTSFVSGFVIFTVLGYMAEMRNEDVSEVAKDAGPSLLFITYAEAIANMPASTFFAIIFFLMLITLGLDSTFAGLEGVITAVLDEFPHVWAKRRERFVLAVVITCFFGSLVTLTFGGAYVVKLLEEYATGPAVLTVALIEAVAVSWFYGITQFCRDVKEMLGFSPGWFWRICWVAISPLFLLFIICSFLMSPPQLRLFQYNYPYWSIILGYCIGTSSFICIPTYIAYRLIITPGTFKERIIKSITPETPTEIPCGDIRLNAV

Sequence of Delta-type opioid receptor (Homo sapiens) (P41143 whole entry): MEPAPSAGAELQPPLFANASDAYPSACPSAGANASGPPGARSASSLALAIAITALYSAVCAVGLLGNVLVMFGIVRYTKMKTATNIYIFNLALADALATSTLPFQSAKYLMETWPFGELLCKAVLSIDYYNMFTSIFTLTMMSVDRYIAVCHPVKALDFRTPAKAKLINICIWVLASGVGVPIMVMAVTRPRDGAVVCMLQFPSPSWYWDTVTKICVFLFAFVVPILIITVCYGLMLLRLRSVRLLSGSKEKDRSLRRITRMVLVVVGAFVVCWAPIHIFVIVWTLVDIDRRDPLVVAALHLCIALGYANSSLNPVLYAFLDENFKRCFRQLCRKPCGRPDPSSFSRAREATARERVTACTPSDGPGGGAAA
Sequence of 5-hydroxytryptamine receptor 2C (Homo sapiens) (P28335 whole entry): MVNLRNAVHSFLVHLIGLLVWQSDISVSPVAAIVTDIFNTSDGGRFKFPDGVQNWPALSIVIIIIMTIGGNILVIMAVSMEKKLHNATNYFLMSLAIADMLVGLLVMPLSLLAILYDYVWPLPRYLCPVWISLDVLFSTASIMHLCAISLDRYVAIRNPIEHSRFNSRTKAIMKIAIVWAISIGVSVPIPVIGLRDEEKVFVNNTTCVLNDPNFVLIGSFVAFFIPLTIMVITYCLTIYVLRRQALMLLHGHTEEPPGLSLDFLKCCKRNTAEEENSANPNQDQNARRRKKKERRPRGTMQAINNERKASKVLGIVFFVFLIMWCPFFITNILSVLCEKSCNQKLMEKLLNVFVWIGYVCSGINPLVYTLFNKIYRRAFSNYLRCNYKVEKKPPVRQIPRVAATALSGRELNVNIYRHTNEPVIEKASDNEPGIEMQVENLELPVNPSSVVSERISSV
Sequence of Histamine H4 receptor (Homo sapiens) (Q9H3N8 whole entry): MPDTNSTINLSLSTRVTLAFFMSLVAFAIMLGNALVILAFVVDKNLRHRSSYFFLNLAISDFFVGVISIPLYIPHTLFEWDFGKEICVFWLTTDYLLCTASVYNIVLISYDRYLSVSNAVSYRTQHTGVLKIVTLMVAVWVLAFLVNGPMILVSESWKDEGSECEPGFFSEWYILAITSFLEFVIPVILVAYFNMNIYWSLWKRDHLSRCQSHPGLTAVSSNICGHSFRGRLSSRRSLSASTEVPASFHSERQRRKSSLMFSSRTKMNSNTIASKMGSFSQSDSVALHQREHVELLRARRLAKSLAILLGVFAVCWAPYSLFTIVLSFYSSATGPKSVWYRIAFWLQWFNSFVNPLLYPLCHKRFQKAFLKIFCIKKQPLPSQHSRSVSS

Take `Cn1c2cccc(=O)c-2nc2ccccc21` [PYOCYANIN]: the inhibition result in assay [1], in [2], in assay [3], in assay [4], in [5] and in assay [6] was “inactive” throughout. In addition, the inhibition result in [7], in [8], in assay [9], in assay [10] and in assay [11] was “inactive” in each case. For the same compound, the IC50 (as a rule, the concentration needed to halve the response being measured) in the assay with NIH3T3 was 3.66 µg/mL (≈ 17.4 µM).

The values above are taken from ChEMBL document CHEMBL4312019, “Design, synthesis, and evaluation of compounds capable of reducing Pseudomonas aeruginosa virulence” (Eur J Med Chem, 2020).
